Reference: ChEMBL document CHEMBL1158186, “Design, synthesis, and bioactivity of putative tubulin ligands with adamantane core” (Bioorg Med Chem Lett, 2008)
Calls of active or inactive are those of the source. No cut-off for these calls is given here.

Tests used:
A549 [1] = assay: Cytotoxicity against human A549 cells; format: functional, cell-based
Bos taurus [2] = species: Bos taurus; assay: Induction of bovine tubulin aggregation by SDS-PAGE
Outline: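 Sedimentation assay using tubulin purified from bovine brain, incubated with compound. Pellets were resolved by SDS–PAGE. Pelleted tubulin was expressed relative to the amount pelleted after incubation with taxol, set as 100%. DMSO served as the negative control.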

Bos taurus [3] = species: Bos taurus; assay: Induction of bovine tubulin aggregation by electron microscopy using uranyl acetate staining
Outline: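 Tubulin purified from bovine brain was incubated with compound. Samples were negatively stained with uranyl acetate and examined by electron microscopy for aggregates.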

Bos taurus [4] = species: Bos taurus; assay: Induction of bovine tubulin polymerization relative to taxol; design: concentration or dose not given beside the values
A549 [5] = assay: Cytotoxicity against human A549 cells assessed as formation of shortened aggregates of mirotube bundles at 5 uM by immuno-fluorescent microscopy; format: functional, cell-based
Outline: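 A549 cells were treated with compound at the concentration given in the line, then fixed with polyformaldehyde. Microtubules were stained with primary mouse anti-α-tubulin and a secondary Alexa 488-labelled rabbit anti-mouse antibody. Cells were examined by immunofluorescence microscopy for microtubule bundles and shortened aggregates.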

Activity (Bos taurus [2])	Activity (Bos taurus [3])	Activity (Bos taurus [4]) [%]	Compound	IC50 (A549 [1]) [µM]	Activity (A549 [5])
Active	Active	27.1	CC(C)(C)OC(=O)N[C@@H](c1ccccc1)[C@@H](O)C(=O)OC12CC3CC(C1)CC(C(=O)OC1COC1)(C3)C2	2.5	–
Active	Active	32.3	O=C(N[C@@H](c1ccccc1)[C@@H](O)C(=O)OC12CC3CC(C1)C(OC(=O)c1ccccc1)C(C3)C2)c1ccccc1 (mixture of isomers)	9.5	–
Active	–	32.9	O=C(CCNC(=O)c1ccccc1)OC12CC3CC(CC(C3)C1)C2	–	–
–	–	–	CC(=O)O[C@H]1C(=O)[C@@]2(C)[C@H]([C@H](OC(=O)c3ccccc3)[C@]3(O)C[C@H](OC(=O)[C@H](O)[C@@H](NC(=O)c4ccccc4)c4ccccc4)C(C)=C1C3(C)C)[C@]1(OC(C)=O)CO[C@@H]1C[C@@H]2O [PACLITAXEL]	0.002	–
Active	Active	57.1	O=C(N[C@@H](c1ccccc1)[C@@H](O)C(=O)OC12CC3CC(CC(C3)C1)C2)c1ccccc1	5.6	–
Active	–	25.3	CC(C)(C)OC(=O)N[C@@H](c1ccccc1)[C@@H](O)C(=O)O[C@H]1C[C@H]2C[C@@H](C1)C[C@@H](C(=O)OC1COC1)C2	3.8	–
–	–	–	COc1cc2c(c(OC)c1OC)-c1ccc(OC)c(=O)cc1[C@@H](NC(=O)CCCCCC(=O)OC1C3CC4CC1CC(OC(=O)[C@H](O)[C@@H](NC(=O)OC(C)(C)C)c1ccccc1)(C4)C3)CC2 (mixture of isomers)	0.0006	Active
